According to ChEMBL document CHEMBL4396917, “Synthesis and biological evaluation of novel benzylidene-succinimide derivatives as noncytotoxic antiangiogenic inhibitors with anticolorectal cancer activity in vivo” (Eur J Med Chem, 2019):
Active and inactive are the calls of the source. The rule behind the calls is not given here.

Legend:
[1] = molecular target: Mitogen-activated protein kinase 1 (Homo sapiens) (UniProt P28482); experiment: Inhibition of ERK2 (unknown origin) at 10 uM using myelin basic protein as substrate in presence of [gamma-33P]-ATP by scintillation counting analysis relative to control
Summary of the method: (§1)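 Radiometric kinase panel run by a contract lab. Kinase (5–10 mU) in 25 mM Tris pH 7.5, 0.02 mM EGTA, 0.66 mg/mL myelin basic protein, magnesium acetate and [γ-33P]-ATP (about 500 cpm/pmol). Started with Mg-ATP mix, 40 min at room temperature, stopped with 3% phosphoric acid. Spotted on P30 filters, washed in 75 mM phosphoric acid and methanol, scintillation counted. Mean ± SD of three independent experiments.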

[2] = Induction of apoptosis in human HT-29 cells assessed as viable cells at 20 uM after 24 hrs by Annexin V-FITC/propidium iodide staining based flow cytometric analysis (reference value: 80.8%); assay type: cell-based; conditions: read-out: Activity
[3] = system: HUVEC; experiment: Induction of apoptosis in VEGF-stimulated HUVEC assessed as late apoptotic cells at 1 uM after 24 hrs by Annexin V-FITC/propidium iodide staining based flow cytometric analysis (reference value: 11.3%); assay type: cell-based; conditions: human
Summary of the method: (§2)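 HUVECs plated at 5×10^5 per well and treated 24 h with 1, 5, 10 or 20 μM. Detached and adherent cells were pooled, washed in ice-cold PBS and resuspended in fresh medium. 1×10^5 cells were stained with annexin-V-FITC in annexin-V buffer for 20 min in the dark, then PI (50 μg/mL) was added. Read-out by flow cytometry.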

[4] = molecular target: Vascular endothelial growth factor receptor 2 (Homo sapiens) (UniProt P35968); experiment: Inhibition of VEGFR2 in VEGF-stimulated HUVEC assessed as downregulation of ERK1/2 phosphorylation at Thr202/Tyr204 residues at 1 to 10 uM pre-incubated for 2 hrs followed by VEGF stimulation and measured after 15 mins by Western blot analysis; assay type: cell-based
Summary of the method: (§3)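 HUVECs serum-starved overnight, pretreated 2 h with 1, 2.5, 5 or 10 μM compound, then stimulated 15 min with 50 ng/mL VEGF165. Lysed in Tris/EDTA/Triton/deoxycholate/SDS buffer with phosphatase and protease inhibitors. Protein equalized by Bradford, about 20 μg resolved on gradient SDS-PAGE. Blots probed for phospho and total VEGFR2 (Tyr1175), ERK1/2 (Thr202/Tyr204) and AKT (Ser473) against actin, with HRP/ECL detection.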

[5] = system: HUVEC; experiment: Induction of apoptosis in VEGF-stimulated HUVEC assessed as necrotic cells at 1 uM after 24 hrs by Annexin V-FITC/propidium iodide staining based flow cytometric analysis (reference value: 12.1%); assay type: cell-based; conditions: human; summary of the method: as §2
[6] = system: HT-29; experiment: Induction of apoptosis in human HT-29 cells assessed as necrotic cells at 5 uM after 72 hrs by Annexin V-FITC/propidium iodide staining based flow cytometric analysis (reference value: 1.3%); assay type: cell-based; conditions: ht-29, 72 h
[7] = system: HT-29; experiment: Induction of apoptosis in human HT-29 cells assessed as PARP cleavage up to 20 uM after 24 to 72 hrs by Western blot analysis; assay type: cell-based
[8] = system: HUVEC; experiment: Induction of apoptosis in VEGF-stimulated HUVEC assessed as late apoptotic cells at 5 uM after 24 hrs by Annexin V-FITC/propidium iodide staining based flow cytometric analysis (reference value: 11.3%); assay type: cell-based; conditions: human; summary of the method: as §2
[9] = system: HT-29; experiment: Antitumor activity against human HT-29 cells xenografted in mouse assessed as reduction in tumour volume at 60 mg/kg, po administered every other day for 3 weeks and measured at 20 days post-treatment relative to control; assay type: functional; conditions: HT-29, po
[10] = system: HUVEC; experiment: Effect on total Src expression in VEGF-induced HUVEC at 1 to 20 uM pre-incubated for 2 hrs followed by VEGF stimulation and measured after 15 mins by Western blot analysis; assay type: ADME, cell-based; conditions: human, 0.25 h
Summary of the method: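 HUVECs serum-starved overnight, pretreated with compound (methods: 1, 2.5, 5, 10 μM for 2 h; legend: 1, 5, 10, 20 μM for 1.5 h), then VEGF 50 ng/mL (methods: VEGF165, 15 min; legend: 30 min); lysates equalized by Bradford, ~20 μg protein resolved on gradient SDS-PAGE, immunoblotted, ECL detection.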

[11] = Induction of apoptosis in VEGF-stimulated HUVEC assessed as viable cells at 10 uM after 24 hrs by Annexin V-FITC/propidium iodide staining based flow cytometric analysis (reference value: 69.6%); assay type: cell-based; conditions: human, read-out: Activity; summary of the method: as §2
[12] = system: HT-29; experiment: Antiangiogenic activity against human HT-29 cells xenografted in mouse assessed as reduction in formation of new blood vessels in tumour at 20 to 60 mg/kg, po administered every other day for 3 weeks measured at 20 days post-treatment; assay type: functional, organism-based
[13] = system: HUVEC; experiment: Induction of apoptosis in VEGF-stimulated HUVEC assessed as late apoptotic cells at 10 uM after 24 hrs by Annexin V-FITC/propidium iodide staining based flow cytometric analysis (reference value: 11.3%); assay type: cell-based; conditions: human; summary of the method: as §2
[14] = system: HUVEC; experiment: Induction of apoptosis in VEGF-stimulated HUVEC assessed as PARP cleavage at 1 to 20 uM by Western blot analysis; assay type: cell-based; conditions: human
[15] = molecular target: Vascular endothelial growth factor receptor 2 (Homo sapiens) (UniProt P35968); experiment: Inhibition of VEGFR2 in VEGF-stimulated HUVEC assessed as suppression of VEGFR2 phosphorylation at Tyr1175 residue pre-incubated for 2 hrs followed by VEGF stimulation for 15 mins by Western blot analysis; assay type: cell-based; summary of the method: as §3
[16] = system: HT-29; experiment: Induction of apoptosis in human HT-29 cells assessed as early apoptotic cells at 5 uM after 48 hrs by Annexin V-FITC/propidium iodide staining based flow cytometric analysis (reference value: 5.3%); assay type: cell-based; conditions: ht-29, 48 h
[17] = molecular target: Mitogen-activated protein kinase 3 (Homo sapiens) (UniProt P27361); experiment: Inhibition of ERK1 (unknown origin) at 10 uM using myelin basic protein as substrate in presence of [gamma-33P]-ATP by scintillation counting analysis relative to control; summary of the method: as §1
[18] = system: HT-29; experiment: Induction of apoptosis in human HT-29 cells assessed as early apoptotic cells at 10 uM after 24 hrs by Annexin V-FITC/propidium iodide staining based flow cytometric analysis (reference value: 1.9%); assay type: cell-based; conditions: ht-29, 24 h
[19] = system: HT-29; experiment: Induction of apoptosis in human HT-29 cells assessed as necrotic cells at 20 uM after 24 hrs by Annexin V-FITC/propidium iodide staining based flow cytometric analysis (reference value: 3.9%); assay type: cell-based; conditions: ht-29, 24 h
[20] = system: PC-3; experiment: Cytotoxicity against human PC3 cells assessed as reduction in cell growth after 72 hrs by MTT assay; assay type: cell-based; conditions: PC-3, 72 h
[21] = system: HUVEC; experiment: Induction of apoptosis in VEGF-stimulated HUVEC assessed as caspase-3 cleavage at 1 to 20 uM by Western blot analysis; assay type: cell-based; conditions: human
[22] = system: HT-29; experiment: Induction of apoptosis in human HT-29 cells assessed as late apoptotic cells at 1 uM after 24 hrs by Annexin V-FITC/propidium iodide staining based flow cytometric analysis (reference value: 13.4%); assay type: cell-based; conditions: ht-29, 24 h
[23] = molecular target: Vascular endothelial growth factor receptor 2 (Homo sapiens) (UniProt P35968); experiment: Inhibition of VEGFR2 in VEGF-stimulated HUVEC assessed as downregulation of STAT3 phosphorylation at Tyr705 residue at 1 to 10 uM pre-incubated for 2 hrs followed by VEGF stimulation and measured after 15 mins by Western blot analysis; assay type: cell-based

Vascular endothelial growth factor receptor 2 (Homo sapiens), sequence (P35968 whole entry): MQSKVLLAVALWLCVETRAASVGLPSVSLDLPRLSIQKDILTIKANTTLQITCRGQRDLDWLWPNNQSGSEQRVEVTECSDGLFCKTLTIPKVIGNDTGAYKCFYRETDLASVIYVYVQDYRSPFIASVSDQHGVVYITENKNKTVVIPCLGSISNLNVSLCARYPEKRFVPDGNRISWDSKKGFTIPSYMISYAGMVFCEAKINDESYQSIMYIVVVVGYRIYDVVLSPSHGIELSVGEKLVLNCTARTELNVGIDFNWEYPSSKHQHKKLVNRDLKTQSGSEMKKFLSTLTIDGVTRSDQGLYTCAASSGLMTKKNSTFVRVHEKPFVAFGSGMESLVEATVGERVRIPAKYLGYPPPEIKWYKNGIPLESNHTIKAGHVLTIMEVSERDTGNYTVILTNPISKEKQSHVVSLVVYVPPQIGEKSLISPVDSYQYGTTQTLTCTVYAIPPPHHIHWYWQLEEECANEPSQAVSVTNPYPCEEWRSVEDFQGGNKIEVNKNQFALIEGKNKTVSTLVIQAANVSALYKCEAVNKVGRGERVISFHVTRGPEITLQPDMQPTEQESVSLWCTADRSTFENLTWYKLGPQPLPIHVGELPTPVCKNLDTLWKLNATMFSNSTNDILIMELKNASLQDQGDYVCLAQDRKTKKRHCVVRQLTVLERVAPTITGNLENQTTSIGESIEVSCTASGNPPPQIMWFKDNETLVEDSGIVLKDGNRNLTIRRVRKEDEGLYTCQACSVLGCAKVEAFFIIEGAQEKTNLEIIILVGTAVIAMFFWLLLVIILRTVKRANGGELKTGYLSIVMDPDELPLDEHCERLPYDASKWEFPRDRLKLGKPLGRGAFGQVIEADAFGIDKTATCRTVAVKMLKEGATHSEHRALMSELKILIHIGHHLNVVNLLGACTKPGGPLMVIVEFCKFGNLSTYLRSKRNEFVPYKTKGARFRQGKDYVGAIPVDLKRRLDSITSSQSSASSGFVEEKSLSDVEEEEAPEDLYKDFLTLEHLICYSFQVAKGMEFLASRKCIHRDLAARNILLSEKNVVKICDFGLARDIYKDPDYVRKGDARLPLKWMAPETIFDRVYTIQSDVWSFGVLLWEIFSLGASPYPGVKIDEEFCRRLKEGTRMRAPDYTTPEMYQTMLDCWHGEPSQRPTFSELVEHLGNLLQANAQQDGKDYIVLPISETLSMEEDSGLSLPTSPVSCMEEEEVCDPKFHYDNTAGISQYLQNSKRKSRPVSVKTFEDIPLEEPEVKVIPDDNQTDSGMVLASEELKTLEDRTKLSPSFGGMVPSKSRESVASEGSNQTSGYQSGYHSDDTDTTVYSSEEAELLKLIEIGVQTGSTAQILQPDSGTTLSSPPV
Mitogen-activated protein kinase 1 (Homo sapiens), sequence (P28482 whole entry): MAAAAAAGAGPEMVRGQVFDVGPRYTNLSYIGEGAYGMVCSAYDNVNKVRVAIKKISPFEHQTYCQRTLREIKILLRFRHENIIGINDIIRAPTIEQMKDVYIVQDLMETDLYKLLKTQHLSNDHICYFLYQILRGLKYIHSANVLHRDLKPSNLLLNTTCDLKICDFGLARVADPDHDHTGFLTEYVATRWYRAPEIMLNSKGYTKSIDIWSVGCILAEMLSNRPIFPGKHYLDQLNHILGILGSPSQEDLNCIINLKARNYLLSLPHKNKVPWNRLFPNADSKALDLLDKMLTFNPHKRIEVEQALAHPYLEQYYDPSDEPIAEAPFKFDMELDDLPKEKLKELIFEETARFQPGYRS
Mitogen-activated protein kinase 3 (Homo sapiens), sequence (P27361 whole entry): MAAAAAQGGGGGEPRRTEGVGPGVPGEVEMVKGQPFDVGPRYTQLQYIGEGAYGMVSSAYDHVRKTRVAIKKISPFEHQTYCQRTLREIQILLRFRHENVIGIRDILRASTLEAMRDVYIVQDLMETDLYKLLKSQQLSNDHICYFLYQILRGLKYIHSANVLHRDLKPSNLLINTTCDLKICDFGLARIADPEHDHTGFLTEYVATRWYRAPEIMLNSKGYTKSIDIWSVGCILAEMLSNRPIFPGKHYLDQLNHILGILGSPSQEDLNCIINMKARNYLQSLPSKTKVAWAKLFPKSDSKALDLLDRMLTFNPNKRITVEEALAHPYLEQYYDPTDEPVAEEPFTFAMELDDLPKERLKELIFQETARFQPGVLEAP

inhibition [1]: 50 to 70%
inhibition [4]: Active
Activity [10]: Not Active
inhibition [15]: Dose-dependent effect
inhibition [17]: 50 to 70%
inhibition [23]: Active
Structure (SMILES): COc1ccc(NC(=O)c2cccc(/C=C3\CC(=O)N(c4ccc(C)cc4)C3=O)c2)cc1
viability at 24 h, 20 µM [2]: 78.9%
Activity [3]: 10.4%
Activity [5]: 6.2%
Activity [6]: 0.8%
Activity [7]: Non-Toxic
Activity [8]: 9.7%
inhibition in vivo at 60 mg/kg [9]: 53.5%
viability at 24 h, 10 µM [11]: 72%
inhibition [12]: Active
Activity [13]: 11.7%
Activity [14]: Non-Toxic
Activity [16]: 9.7%
Activity [18]: 1.5%
Activity [19]: 2.3%
IC50 [20]: > 100 µM
Activity [21]: Non-Toxic
Activity [22]: 14.4%
